Bioassay records (PubChem BioAssay)
Hits are enriched below; roughly 5.7% of the tested compounds scored in any of these assays.
Calb FLC – affects C. albicans growth with fluconazole; AID 1979; growth inhibition, % (no concentration beside the values); C. albicans CaCi-2 (fluconazole-resistant clinical isolate) + fluconazole, Alamar Blue growth, 48 h; actives 0.57% (n = 300,000);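 active means growth inhibition above about 58% in most replicates, limit read from the data, passing the limit was not always enough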;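 further: all wells also contain fluconazole at 8 µg/ml as a sub-toxic cotreatment; 0% = median of DMSO wells and 100% = median of geldanamycin control wells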
Beta apoptosis – beta cell apoptosis inhibition. INS-1E cytokine-induced death, ATP luminescence, 48 h; percent of positive-control rescue, neutral wells zero. protection from apoptosis, % (no concentration beside the values). actives 0.8% (n = 300,000). AID 435005;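 active means Every replicate reaches about 75%, or at least half do and their mean reaches it too, limit read from the data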;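 further: 0% = cytokine-treated negative control wells and 100% = positive control rescue; higher means more ATP so stronger rescue from cytokine killing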
SKKanGAS inh – SKKanGAS growth inhibition. inhibition, % at 7.5 µM. AID 1662. S. pyogenes SKKanGAS, kanamycin growth, BacTiter-Glo, 6 h. actives 1.3% (n = 300,000);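 active means mean replicate score, as percent of positive control median, at least 50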;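 further: strain carries kanamycin resistance gene driven by streptokinase promoter and grows in 40 µg/ml kanamycin; loss of luminescence reflects streptokinase promoter inhibition or plain growth inhibition; 0% = median of DMSO wells and 100% = positive control at its reference dose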
CSC inhib – blocks cancer stem cells. cancer stem cell-like cells viability, luminescence. inhibition, % at 7.5 µM. actives 1.1% (n = 300,000); in the data active means inhibition above about 75%; tested in HMLE shEcad cells
Mdm2 MdmX PPI – disrupts the human Mdm2-MdmX interaction; O15151+Q00987; inhibition, % at 8 µM; actives 3% (n = 330,000); SaOS-2 split-luciferase Mdm2/MdmX complementation, luminescence; AID 485346;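 active means inhibition of at least 50% at 8 µM in the primary screen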
Target sequence (O15151 whole entry, looked up): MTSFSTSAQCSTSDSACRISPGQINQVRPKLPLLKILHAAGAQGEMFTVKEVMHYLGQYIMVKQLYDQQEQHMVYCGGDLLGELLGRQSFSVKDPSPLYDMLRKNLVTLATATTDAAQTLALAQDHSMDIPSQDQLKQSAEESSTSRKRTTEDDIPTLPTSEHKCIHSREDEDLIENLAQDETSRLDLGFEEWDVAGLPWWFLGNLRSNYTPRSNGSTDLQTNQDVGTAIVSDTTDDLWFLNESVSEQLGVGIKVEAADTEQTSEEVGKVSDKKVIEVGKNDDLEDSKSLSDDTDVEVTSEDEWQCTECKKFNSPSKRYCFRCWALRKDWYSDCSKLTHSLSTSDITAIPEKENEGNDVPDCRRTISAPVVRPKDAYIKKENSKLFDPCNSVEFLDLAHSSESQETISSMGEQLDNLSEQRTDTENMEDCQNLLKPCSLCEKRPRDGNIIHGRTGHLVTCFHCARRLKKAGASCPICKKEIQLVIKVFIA
Target sequence (Q00987 whole entry, looked up): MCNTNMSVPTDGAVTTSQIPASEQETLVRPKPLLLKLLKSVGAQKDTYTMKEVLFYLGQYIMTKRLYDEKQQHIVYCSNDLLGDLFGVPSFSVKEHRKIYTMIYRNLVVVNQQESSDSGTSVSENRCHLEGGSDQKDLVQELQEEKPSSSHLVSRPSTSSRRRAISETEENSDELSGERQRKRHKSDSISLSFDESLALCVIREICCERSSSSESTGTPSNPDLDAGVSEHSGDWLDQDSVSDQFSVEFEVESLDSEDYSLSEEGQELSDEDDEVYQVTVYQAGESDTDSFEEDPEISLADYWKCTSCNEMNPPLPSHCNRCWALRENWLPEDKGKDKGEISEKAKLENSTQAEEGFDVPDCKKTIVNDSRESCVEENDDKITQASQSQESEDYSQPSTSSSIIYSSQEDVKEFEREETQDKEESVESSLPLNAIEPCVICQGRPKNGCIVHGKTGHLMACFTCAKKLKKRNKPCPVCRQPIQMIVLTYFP
T cruzi repl – T. cruzi replication inhibition. T. cruzi beta-gal in NIH3T3, luminescence, 90 h. AID 1885. inhibition, % (test concentration not listed). actives 1.4% (n = 300,000);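 active means mean inhibition across valid replicates above about 55%, limit read from the data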;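 further: signal also drops with host cell toxicity which is not excluded here; 0% = plate median of DMSO wells and 100% = zero luminescence signal; higher percent means less beta-gal luminescence so fewer parasites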
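Material: NIH/3T3 host cells with β-galactosidase reporter T. cruzi; Input: 5,000 host fibroblasts per well; Medium: DMEM, 2% fetal bovine serum; Compound: 50 nL DMSO compound solution per well; Schedule: 3 h host attachment, then at least 90 h co-culture; Detection: luminescent β-galactosidase signal after 60 min lysis.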
Starred values were filed as active, the others as inactive.

`Cc1nn(-c2ccccc2)c(N2CCCC2)c1/C=N/NC(=O)c1ccccc1O` gave Calb FLC 90.6*, Beta apoptosis 0.1, SKKanGAS inh 4.6, CSC inhib 3.5, Mdm2 MdmX PPI 21.3 and T cruzi repl -8.6.
`Cc1ccc(NC(=S)N(CCCN2CCOCC2)Cc2cccnc2)cc1C` gave Calb FLC -15.0, Beta apoptosis -9.3, SKKanGAS inh -0.2, CSC inhib -13.9, Mdm2 MdmX PPI 0.4 and T cruzi repl 68.4*.
`COc1ccc(/C=N/NC(=O)c2ccncc2)cc1[N+](=O)[O-]` gave Calb FLC -16.4, Beta apoptosis 0.8, SKKanGAS inh -16.4, CSC inhib -6.8, Mdm2 MdmX PPI 1.4 and T cruzi repl -1.8.
Cc1nn(-c2ccccc2)c(C)c1NC(=O)COC(=O)c1cc(Br)ccc1O was read as Calb FLC -5.0, Beta apoptosis -2.4, SKKanGAS inh -5.4, CSC inhib -3.1, Mdm2 MdmX PPI -2.5 and T cruzi repl -12.0.
Screening COc1ccccc1NS(=O)(=O)c1ccc(-c2cc(C)no2)s1 returned Calb FLC 5.3, Beta apoptosis 21.4, SKKanGAS inh 4.4, CSC inhib -2.2, Mdm2 MdmX PPI 49.3 and T cruzi repl -10.3.
`C[C@H](NC(=O)c1nc[nH]c1C(=O)N[C@@H](CCCCN)C(=O)OC(C)(C)C)C(=O)OCc1ccccc1` gave Beta apoptosis -6.4 and Mdm2 MdmX PPI -15.7.
CC(/C=C/c1ccco1)=N\NC(=O)CNc1ccc2ccccc2c1 was read as Calb FLC 116.4*, Beta apoptosis -0.5, SKKanGAS inh 9.5, CSC inhib 1.6, Mdm2 MdmX PPI 23.4 and T cruzi repl 3.3.
Screening Cc1ccc(CN(C(=O)Cc2cccs2)C(C(=O)NC2CCCC2)c2ccncc2)cc1 (stereo unspecified) returned Calb FLC -1.7, Beta apoptosis -3.5, SKKanGAS inh -5.6, CSC inhib 9.2, Mdm2 MdmX PPI 12.2 and T cruzi repl 58.6*.
`Cc1ccc2nc(SCC(=O)c3c(N)n(C4CC4)c(=O)[nH]c3=O)[nH]c2c1` gave Mdm2 MdmX PPI 6.6.
Screening Cc1ccc(S(=O)(=O)c2ncccc2N)cc1 returned Calb FLC -9.6, Beta apoptosis -4.3, SKKanGAS inh 4.4, CSC inhib -13.0, Mdm2 MdmX PPI -9.9 and T cruzi repl -13.3.
O=C(Cc1ccc(Cl)cc1)NN1C(=O)c2ccccc2C1=O was read as Calb FLC 0.2, Beta apoptosis -7.6, SKKanGAS inh -4.8, CSC inhib -3.6, Mdm2 MdmX PPI -15.6 and T cruzi repl -9.8.
CCOC(=O)C(=Cc1ccc(F)cc1)C(=O)OCC was read as Calb FLC -25.5, Beta apoptosis -16.0, SKKanGAS inh -4.1, CSC inhib 95.8*, Mdm2 MdmX PPI 44.7 and T cruzi repl -34.2.
CC(/C=N/n1c(C2CCCCC2)n[nH]c1=S)=C\c1ccccc1 was read as Calb FLC 5.5, Beta apoptosis 17.4, SKKanGAS inh 45.8, CSC inhib 97.7*, Mdm2 MdmX PPI 9.1 and T cruzi repl 35.2.
Screening COC(=O)CC1COc2ccccc2N1S(=O)(=O)c1ccc(Br)cc1 (stereo unspecified) returned Calb FLC -1.9, Beta apoptosis -3.6, SKKanGAS inh 4.5, CSC inhib 2.0, Mdm2 MdmX PPI -10.8 and T cruzi repl 12.3.
`OCCC#Cc1c(-c2ccsc2)sc2ccccc12` gave Calb FLC -2.1, SKKanGAS inh -3.6, CSC inhib 67.6, Mdm2 MdmX PPI 3.9 and T cruzi repl -11.0.
For COc1ccc(-c2cc(C3CCN(Cc4cccc(C(F)(F)F)c4)CC3)[nH]n2)cc1 the results were Calb FLC 70.3*, Beta apoptosis 14.2, SKKanGAS inh inconclusive, CSC inhib 55.5, Mdm2 MdmX PPI 10.0 and T cruzi repl 62.3*.
O=S(=O)(Cc1cc(NCc2ccccc2)nc(-c2ccccn2)n1)c1ccccc1 was read as Calb FLC -6.4, SKKanGAS inh 56.3*, CSC inhib 9.5, Mdm2 MdmX PPI 12.1 and T cruzi repl 27.3.
For CCn1cc(C(=O)N[C@H](C(=O)NCCCn2ccnc2)C(C)C)c(=O)c2cc3c(cc21)OCO3 the results were Calb FLC 0.3, Beta apoptosis -14.7, SKKanGAS inh -0.5, CSC inhib -11.2, Mdm2 MdmX PPI 20.2 and T cruzi repl -19.0.
`CCN(c1ccc(NC(=O)c2cccc(S(=O)(=O)N3CCN(C)CC3)c2)cc1)C(C)C` gave Calb FLC 23.9, Beta apoptosis 2.4, SKKanGAS inh -2.2, CSC inhib 2.0, Mdm2 MdmX PPI 15.0 and T cruzi repl 19.1.
For CCOC(=O)c1cc(-c2ccc(OC(F)F)cc2)nc2nc(SC)[nH]c(=O)c12 the results were Calb FLC inconclusive, Beta apoptosis -1.4, SKKanGAS inh 3.0, CSC inhib 7.3, Mdm2 MdmX PPI -27.3 and T cruzi repl 0.9.
For CCN(CC)CCCNC(=O)c1oc2ccc(S(=O)(=O)N3CC(C)CC(C)C3)cc2c1C (stereo unspecified) the results were Calb FLC -2.8, Beta apoptosis -12.5, SKKanGAS inh 3.4, CSC inhib 0.7, Mdm2 MdmX PPI 46.4 and T cruzi repl 56.4*.
COc1ccc(N(CC(=O)Nc2ccccc2C(N)=O)S(=O)(=O)c2ccc(C)c([N+](=O)[O-])c2)cc1 was read as Calb FLC 95.2*, Beta apoptosis -4.5, SKKanGAS inh 0.0, CSC inhib -8.6, Mdm2 MdmX PPI 3.2 and T cruzi repl -0.1.
`CC(=O)Nc1ccc(S(=O)(=O)NCCN2CCNC2=O)cc1Cl` gave Calb FLC -3.6, Beta apoptosis -2.4, SKKanGAS inh -19.0, CSC inhib 5.6, Mdm2 MdmX PPI 17.8 and T cruzi repl -17.0.
Screening COc1cc(/C=N/NC(=S)NC2CC3C=CC2C3)cc(OC)c1OC (stereo unspecified) returned Calb FLC -10.8, Beta apoptosis 11.4, SKKanGAS inh -16.3, CSC inhib -5.1, Mdm2 MdmX PPI 48.5 and T cruzi repl 5.0.
Cc1cccc(C(=O)NC(=S)NNC(=O)c2cccs2)c1 was read as Calb FLC 50.5, Beta apoptosis 6.5, SKKanGAS inh 51.2*, CSC inhib 4.6, Mdm2 MdmX PPI 39.0 and T cruzi repl -11.4.
Screening COc1ccc(NC(=O)Nc2ccc3c(c2)C(=O)N([C@@H](C)CO)C[C@@H](C)[C@@H](CN(C)S(=O)(=O)c2cn(C)cn2)O3)cc1 returned Mdm2 MdmX PPI 13.9.
CN(CCO)c1cc(NCCCN2CCC(Cc3ccccc3)CC2)c2nonc2c1[N+](=O)[O-] was read as Calb FLC 3.3, Beta apoptosis 11.9, SKKanGAS inh -4.8, CSC inhib -0.6, Mdm2 MdmX PPI 39.6 and T cruzi repl 65.0*.
Screening Cc1ccc(C(=O)NC2CCCc3c2cnn3-c2ccc(F)cc2F)cn1 (stereo unspecified) returned Calb FLC -3.0, Beta apoptosis 100.4*, SKKanGAS inh -4.4, CSC inhib 4.7, Mdm2 MdmX PPI 14.4 and T cruzi repl 1.6.
For CN(CCc1ccccn1)S(=O)(=O)c1ccccc1F the results were Calb FLC -2.1, Beta apoptosis -7.3, SKKanGAS inh 2.1, CSC inhib -12.4, Mdm2 MdmX PPI -8.7 and T cruzi repl -27.3.
